Calls of active or inactive are those of the source. The calls are words filed in the database; no cut-off is given here.
Columns and labels:
[1] = It is the ratio, measured as saluretic activity in the dog as concentration of Cl- in urinary excretion (dose 1.56 mg/Kg, perorally) to that of (Na+)+(K+); assay type: functional, Urine
Summary of the method: (§1)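 Trained male beagles, fasted 24 h with tap water ad libitum. Bladder emptied by catheter, then 20 mL/kg tap water by stomach tube, with 4 mL/kg water at each hourly catheterization up to 8 h. The first 2 h of urine served as control. Oral dosing came after the second catheterization, and 1–6 h urine was pooled. Na⁺ and K⁺ were measured by flame photometry, Cl⁻ argentometrically, in mequiv/kg.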

[2] = species: Rattus norvegicus; experiment: Diuretic activity in the rats, determined by a modified Lipschitz test; assay type: functional, Urine
Summary of the method: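 Modified Lipschitz test: rats deprived of water 24 h, grouped in threes of similar weight in diuresis funnels. Oral dose of 50 mg/kg, suspended in 2% starch solution, by stomach tube.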

[3] = species: Rattus norvegicus; experiment: Saluretic activity in the rat measured as concentration of chloride in urine; assay type: functional
Summary of the method: (§2)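 Rats deprived of food 24 h, water ad libitum, dosed 50 mg/kg by stomach tube as suspension in 2% starch, no extra water load. Groups of three in diuresis funnels; urine over first 5 h collected. Na⁺ and K⁺ by flame photometry, Cl⁻ argentometrically; expressed as mequiv/kg.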

[4] = test system: Canis familiaris; experiment: Salidiuretic activity on the basis of the 1.56 mg/Kg po dog assay; compound is found to be active; assay type: functional, organism-based; conditions: Canis lupus familiaris; Urine
[5] = species: Rattus norvegicus; experiment: Saluretic activity in the rat measured as concentration of Na+ in urine; assay type: functional; summary of the method: as §2
[6] = It is the ratio, measured as saluretic activity in the dog as concentration of Na+ in urinary excretion (dose 1.56 mg/Kg, perorally) to that of K; assay type: functional, Urine; summary of the method: as §1
[7] = test system: Canis familiaris; experiment: Sailuric activity in the dog measured as concentration of Cl - in urinary excretion (2 animals/dose) at (dose 1.56 mg/Kg, po); assay type: functional, Canis lupus familiaris, Urine
Summary of the method: (§3)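 Male beagles trained to the procedures, food withdrawn 24 h before, tap water ad libitum. Bladder emptied by catheter, then 20 mL/kg tap water by stomach tube, plus 4 mL/kg orally at each hourly catheterization up to 8 h. The first 2 h of urine served as control. Compound given orally after the second catheterization. Urine from 1–6 h post-dose pooled; Na⁺ and K⁺ by flame photometry, Cl⁻ argentometrically, in mequiv/kg.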

[8] = test system: Rattus norvegicus; experiment: Salidiuretic activity on the basis of the 50 mg/kg po rat assay; Compound is found to be modetately active; assay type: functional, organism-based; design: dose 50 mg/kg; conditions: Urine
[9] = test system: Canis familiaris; experiment: Sailuric activity in the dog measured as concentration of K+ in urinary excretion (2 animals/dose) at (dose 1.56 mg/Kg, po); assay type: functional, Canis lupus familiaris, Urine; summary of the method: as §3
[10] = test system: Canis familiaris; experiment: Diuretic activity in the dog (2 animals/dose) at (dose 1.56 mg/Kg), when administered perorally; assay type: functional, Canis lupus familiaris, Urine; summary of the method: as §1
[11] = test system: Canis familiaris; experiment: Saluretic activity in the dog measured as concentration of Na+ in urinary excretion (2 animals/dose) at (dose 1.56 mg/Kg, perorally); assay type: functional, Canis lupus familiaris, Urine
Summary of the method: (§4)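 Male beagles trained to rest on a table and to accept stomach tube and catheter. Food withdrawn 24 h before, tap water ad libitum. Bladder emptied by catheter, then 20 mL/kg tap water by stomach tube. Catheterized hourly up to 8 h with 4 mL/kg water orally each time; first 2 h urine served as control. Oral dosing after second catheterization. Pooled 1–6 h urine; Na⁺/K⁺ by flame photometry, Cl⁻ argentometrically.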

[12] = species: Rattus norvegicus; experiment: Saluretic activity in the rat measured as concentration of K+ in urine; assay type: functional; summary of the method: as §2
[13] = It is the ratio, measured as saluretic activity in the dog as concentration of Cl- in urinary excretion (dose 1.56 mg/Kg, po) to that of (Na+)+(K+); assay type: functional, Urine; summary of the method: as §1
[14] = test system: Canis familiaris; experiment: Saluretic activity in the dog measured as concentration of K+ in urinary excretion (2 animals/dose) at (dose 0.1 mg/Kg, po); assay type: functional, Canis lupus familiaris, Urine; summary of the method: as §3
[15] = test system: Canis familiaris; experiment: Saluretic activity in the dog measured as concentration of Na+ in urinary excretion (2 animals/dose) at (dose 0.1 mg/Kg, po); assay type: functional, Canis lupus familiaris, Urine; summary of the method: as §4
[16] = test system: Canis familiaris; experiment: Salidiuretic activity on the basis of the 1.56 mg/Kg po dog assay; compound was highly active; assay type: functional, organism-based; conditions: Canis lupus familiaris; Urine
[17] = It is the ratio, measured as saluretic activity in the dog as concentration of Na+ in urinary excretion (dose 1.56 mg/Kg, po) to that of K; assay type: functional, Urine; summary of the method: as §1
[18] = test system: Rattus norvegicus; experiment: Salidiuretic activity on the basis of the 50 mg/kg po rat assay; compound was highly active; assay type: functional, organism-based; design: dose 50 mg/kg; conditions: Urine
[19] = test system: Canis familiaris; experiment: Saluretic activity in the dog measured as concentration of Na+ in urinary excretion (2 animals/dose) at (dose 1.56 mg/Kg, po); assay type: functional, Canis lupus familiaris, Urine; summary of the method: as §4
[20] = It is the ratio, measured as saluretic activity in the dog as concentration of Cl- in urinary excretion (dose 0.1 mg/Kg, po) to that of (Na+)+(K+); assay type: functional, Urine; summary of the method: as §1
[21] = test system: Canis familiaris; experiment: Saluretic activity in the dog measured as concentration of Cl - in urinary excretion (2 animals/dose) at (dose 1.56 mg/Kg, po); assay type: functional, Canis lupus familiaris, Urine; summary of the method: as §3
[22] = It is the ratio, measured as saluretic activity in the dog as concentration of Na+ in urinary excretion (dose 0.1 mg/Kg, po) to that of K; assay type: functional, Urine; summary of the method: as §1
[23] = test system: Canis familiaris; experiment: Saluretic activity in the dog measured as concentration of K+ in urinary excretion (2 animals/dose) at (dose 1.56 mg/Kg, po); assay type: functional, Canis lupus familiaris, Urine; summary of the method: as §4
[24] = test system: Canis familiaris; experiment: Saluretic activity in the dog measured as concentration of Cl - in urinary excretion (2 animals/dose) at (dose 0.1 mg/Kg, po); assay type: functional, Canis lupus familiaris, Urine; summary of the method: as §3
[25] = test system: Canis familiaris; experiment: Diuretic activity in the dog (2 animals/dose) at (dose 0.1 mg/Kg), when administered perorally; assay type: functional, Canis lupus familiaris, Urine; summary of the method: as §1
[26] = test system: Canis familiaris; experiment: Salidiuretic activity on the basis of the 1.56 mg/Kg po dog assay; Compound was highly active; assay type: functional, organism-based; conditions: Canis lupus familiaris; Urine
[27] = test system: Rattus norvegicus; experiment: Salidiuretic activity on the basis of the 50 mg/kg po rat assay; Compound was moderately active active; assay type: functional, organism-based; design: dose 50 mg/kg; conditions: Urine
[28] = test system: Canis familiaris; experiment: Saluretic activity in the dog measured as concentration of K+ in urinary excretion (2 animals/dose) (dose 1.56 mg/kg, p.o.); assay type: functional, Canis lupus familiaris, Urine; conditions: route oral; summary of the method: as §3

Row | SMILES | Diuretic activity [2] | Saluretic activity [3] | Saluretic activity [5] | Diuretic activity [10] | Saluretic activity [12] | Ratio [13] | Ratio [17] | Saluretic activity [19] | Saldiuretic activity [21] | Saluretic activity [23] | also measured
1 | NCc1ccccc1.NS(=O)(=O)c1cc(S(=O)(=O)O)c(NCc2ccccc2)cc1Cl | 1.4 mL/kg | 1.2 m equiv 5hr-1 kg-1 | 1.4 m equiv 5hr-1 kg-1 | 40.4 ml kg-1 6hr-1 | 1.4 m equiv 5hr-1 kg-1 |  |  |  |  |  | Ratio [1]: 1.05; Saldiuretic activity [4]: Active; Ratio [6]: 4.7; Saldiuretic activity [7]: 2.07 m equiv 6hr-1 kg-1; Saldiuretic activity [8]: Weak activity; Saluretic activity [9]: 0.35 m equiv 6hr-1 kg-1; Saluretic activity [11]: 1.65 m equiv 6hr-1 kg-1
2 | NS(=O)(=O)c1cc(S(=O)(=O)[O-])c(NCc2cccs2)cc1S(=O)(=O)C1CCCCC1.[Na+] | 4 mL/kg | 8.7 m equiv 5hr-1 kg-1 | 7.3 m equiv 5hr-1 kg-1 | 66.7 ml kg-1 6hr-1 | 2.2 m equiv 5hr-1 kg-1 | 1 | 5.1 | 5.4 m equiv 6hr-1 kg-1 | 6.39 m equiv 6hr-1 kg-1 | 1.05 m equiv 6hr-1 kg-1 | Saldiuretic activity [14]: 0.41 m equiv 6hr-1 kg-1; Saluretic activity [15]: 3.18 m equiv 6hr-1 kg-1; Saldiuretic activity [16]: Active; Saldiuretic activity [18]: Active; Ratio [20]: 1; Ratio [22]: 7.7; Saldiuretic activity [24]: 3.54 m equiv 6hr-1 kg-1; Diuretic activity [25]: 47.4 ml kg-1 6hr-1
3 | CN(c1ccccc1)c1cc(NCc2ccccc2)c(S(=O)(=O)[O-])cc1S(N)(=O)=O.[Na+] | 2.6 mL/kg | 4 m equiv 5hr-1 kg-1 | 3.5 m equiv 5hr-1 kg-1 | 71.7 ml kg-1 6hr-1 | 1.4 m equiv 5hr-1 kg-1 | 0.9 | 4.4 | 6.59 m equiv 6hr-1 kg-1 | 7.34 m equiv 6hr-1 kg-1 | 1.51 m equiv 6hr-1 kg-1 | Saldiuretic activity [26]: Active; Saldiuretic activity [27]: Active
4 | CCCC[S+]([O-])c1cc(NCc2ccco2)c(S(=O)(=O)[O-])cc1S(N)(=O)=O.[Na+] (configuration not stated) | 1 mL/kg | 1.4 m equiv 5hr-1 kg-1 | 0.9 m equiv 5hr-1 kg-1 | 34.9 ml kg-1 6hr-1 | 1 m equiv 5hr-1 kg-1 | 1 | 3 | 0.89 m equiv 6hr-1 kg-1 | 1.43 m equiv 6hr-1 kg-1 |  | Saldiuretic activity [28]: 0.35 (m equiv) 6hr-1 kg-1
